{
  "source": "ChEMBL document CHEMBL3864151",
  "about": "“Discovery of imidazopyridazines as potent Pim-1/2 kinase inhibitors” (Bioorg Med Chem Lett, 2016)",
  "key": {"[1]": {"test": "Intrinsic clearance in human liver microsomes at 1 uM after 30 mins by LC-MS HRMS analysis", "type": "ADME", "conditions": "read-out: CLH"}, "[2]": {"target": "Phosphatidylinositol 4-phosphate 5-kinase type-1 gamma (Homo sapiens) (UniProt O60331)", "sequence (O60331 whole entry)": "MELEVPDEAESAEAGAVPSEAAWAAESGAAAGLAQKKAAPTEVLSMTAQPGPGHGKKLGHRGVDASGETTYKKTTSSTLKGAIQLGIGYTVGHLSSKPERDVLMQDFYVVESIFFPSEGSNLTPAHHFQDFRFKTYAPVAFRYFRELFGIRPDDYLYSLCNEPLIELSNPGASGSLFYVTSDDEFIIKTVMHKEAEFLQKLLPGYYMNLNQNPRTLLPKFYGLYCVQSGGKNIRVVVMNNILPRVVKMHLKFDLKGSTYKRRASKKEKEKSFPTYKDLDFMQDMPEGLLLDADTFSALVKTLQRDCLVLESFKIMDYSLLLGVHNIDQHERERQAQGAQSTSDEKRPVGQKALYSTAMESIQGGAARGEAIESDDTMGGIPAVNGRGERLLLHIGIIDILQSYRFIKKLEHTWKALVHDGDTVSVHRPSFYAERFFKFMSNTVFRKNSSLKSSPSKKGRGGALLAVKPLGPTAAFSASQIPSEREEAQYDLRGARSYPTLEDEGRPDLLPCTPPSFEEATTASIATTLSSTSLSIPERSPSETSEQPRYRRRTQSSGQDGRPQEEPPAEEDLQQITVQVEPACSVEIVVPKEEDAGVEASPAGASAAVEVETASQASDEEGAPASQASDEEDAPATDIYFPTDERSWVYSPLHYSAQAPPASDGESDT", "test": "Competitive binding affinity to partial length wild type human PIP5K1C expressed in mammalian expression system at 10 uM by kinomescan method relative to control", "in_short": "(§1)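 DiscoveRX scanMAX kinase panel of protein and lipid kinases and common mutants; competitive binding of compound at 10 µM expressed as percentage of control (POC).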"}, "KMS-12-BM": {"test_system": "KMS-12-BM", "test": "Induction of apoptosis in human KMS-12-BM cells assessed as increase in cleaved-PARP levels at […] after 4 to 72 hrs by Western blot method", "type": "functional, cell-based"}, "[3]": {"test": "AUC (0 to infinity) in Sprague-Dawley rat at 5 mg/kg, po", "type": "ADME, organism-based", "set-up": "dose 5 mg/kg, route oral, time infinity", "conditions": "in vivo", "in_short": "(§2)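 Male Sprague Dawley rats, 3 animals per dosing route, mean values. iv dose 2 mg/kg as a solution in DMSO; po dose 5 mg/kg in 1% Tween 80, 2% HPMC, 97% water/methanesulfonic acid pH 2.2.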"}, "[4]": {"test": "Mean residence time in Sprague-Dawley rat at 2 mg/kg, iv", "type": "ADME, organism-based", "conditions": "in vivo", "in_short": "as §2"}, "[5]": {"target": "Homeodomain-interacting protein kinase 1 (Homo sapiens) (UniProt Q86Z02)", "sequence (Q86Z02 whole entry, looked up)": "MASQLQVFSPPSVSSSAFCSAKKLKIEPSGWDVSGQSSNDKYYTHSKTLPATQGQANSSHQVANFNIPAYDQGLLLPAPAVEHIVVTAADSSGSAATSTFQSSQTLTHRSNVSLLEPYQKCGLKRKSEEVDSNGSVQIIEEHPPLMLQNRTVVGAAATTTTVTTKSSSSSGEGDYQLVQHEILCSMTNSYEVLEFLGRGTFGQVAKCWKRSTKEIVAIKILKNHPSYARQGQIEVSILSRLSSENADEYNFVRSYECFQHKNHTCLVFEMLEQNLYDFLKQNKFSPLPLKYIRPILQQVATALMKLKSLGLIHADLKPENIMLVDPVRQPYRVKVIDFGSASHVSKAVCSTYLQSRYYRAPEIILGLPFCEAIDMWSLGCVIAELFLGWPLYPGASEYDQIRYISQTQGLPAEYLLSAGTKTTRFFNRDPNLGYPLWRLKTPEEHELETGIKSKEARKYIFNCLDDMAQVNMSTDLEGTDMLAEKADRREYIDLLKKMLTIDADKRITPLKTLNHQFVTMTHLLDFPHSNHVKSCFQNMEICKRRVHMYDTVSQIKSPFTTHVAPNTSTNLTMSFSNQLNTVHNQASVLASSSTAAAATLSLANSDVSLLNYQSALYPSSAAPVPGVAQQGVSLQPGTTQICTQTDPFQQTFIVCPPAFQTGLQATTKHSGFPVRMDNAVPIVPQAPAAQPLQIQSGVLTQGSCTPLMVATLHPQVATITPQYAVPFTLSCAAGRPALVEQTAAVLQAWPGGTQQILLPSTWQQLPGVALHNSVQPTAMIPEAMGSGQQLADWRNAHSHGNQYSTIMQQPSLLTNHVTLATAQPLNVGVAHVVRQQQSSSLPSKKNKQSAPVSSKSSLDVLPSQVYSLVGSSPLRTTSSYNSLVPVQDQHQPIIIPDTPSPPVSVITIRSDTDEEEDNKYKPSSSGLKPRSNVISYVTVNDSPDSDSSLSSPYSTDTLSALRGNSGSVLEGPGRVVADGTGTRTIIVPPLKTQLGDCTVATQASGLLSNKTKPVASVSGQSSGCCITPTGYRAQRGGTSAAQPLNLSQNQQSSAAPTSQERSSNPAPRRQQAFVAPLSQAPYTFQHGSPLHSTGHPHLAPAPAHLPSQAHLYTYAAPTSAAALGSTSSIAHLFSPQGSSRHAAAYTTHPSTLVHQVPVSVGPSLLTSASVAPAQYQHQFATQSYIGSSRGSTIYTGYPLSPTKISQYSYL", "test": "Competitive binding affinity to partial length wild type human HIPK1 expressed in mammalian expression system at 10 uM by kinomescan method relative to control", "in_short": "as §1"}, "[6]": {"test": "Oral bioavailability in Sprague-Dawley rat at 5 mg/kg", "type": "ADME, organism-based", "conditions": "in vivo", "in_short": "as §2"}, "[7]": {"test": "Antiproliferative activity against PTEN-deficient human OPM2 cells after 72 hrs by CellTiter-Glo assay", "type": "functional, cell-based", "conditions": "OPM-2, 72 h"}, "[8]": {"test": "Aqueous solubility in 0.01N HCl after 48 to 72 hrs by HPLC analysis", "type": "physicochemical", "in_short": "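Aqueous solubility determined in 0.01N HCl, PBS (pH 7.4) and FaSIF (pH 6.8).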"}, "[9]": {"test": "Antiproliferative activity against human MOLP2 cells after 72 hrs by CellTiter-Glo assay", "type": "functional, cell-based", "conditions": "MOLP-2, 72 h"}, "[10]": {"test": "Inhibition of Pim signaling in human KMS-12-BM cells assessed as upregulation of Pim2 expression at […] after 4 to 72 hrs by Western blot method", "type": "cell-based"}, "[11]": {"test": "Antiproliferative activity against human MM1S cells after 72 hrs by CellTiter-Glo assay", "type": "functional, cell-based", "conditions": "MM1.S"}, "MDR1": {"test_system": "MDR1", "test": "Permeability in rat LLC-PK1 cells expressing MDR1"}, "[12]": {"target": "Homeodomain-interacting protein kinase 3 (Homo sapiens) (UniProt Q9H422)", "sequence (Q9H422 whole entry, looked up)": "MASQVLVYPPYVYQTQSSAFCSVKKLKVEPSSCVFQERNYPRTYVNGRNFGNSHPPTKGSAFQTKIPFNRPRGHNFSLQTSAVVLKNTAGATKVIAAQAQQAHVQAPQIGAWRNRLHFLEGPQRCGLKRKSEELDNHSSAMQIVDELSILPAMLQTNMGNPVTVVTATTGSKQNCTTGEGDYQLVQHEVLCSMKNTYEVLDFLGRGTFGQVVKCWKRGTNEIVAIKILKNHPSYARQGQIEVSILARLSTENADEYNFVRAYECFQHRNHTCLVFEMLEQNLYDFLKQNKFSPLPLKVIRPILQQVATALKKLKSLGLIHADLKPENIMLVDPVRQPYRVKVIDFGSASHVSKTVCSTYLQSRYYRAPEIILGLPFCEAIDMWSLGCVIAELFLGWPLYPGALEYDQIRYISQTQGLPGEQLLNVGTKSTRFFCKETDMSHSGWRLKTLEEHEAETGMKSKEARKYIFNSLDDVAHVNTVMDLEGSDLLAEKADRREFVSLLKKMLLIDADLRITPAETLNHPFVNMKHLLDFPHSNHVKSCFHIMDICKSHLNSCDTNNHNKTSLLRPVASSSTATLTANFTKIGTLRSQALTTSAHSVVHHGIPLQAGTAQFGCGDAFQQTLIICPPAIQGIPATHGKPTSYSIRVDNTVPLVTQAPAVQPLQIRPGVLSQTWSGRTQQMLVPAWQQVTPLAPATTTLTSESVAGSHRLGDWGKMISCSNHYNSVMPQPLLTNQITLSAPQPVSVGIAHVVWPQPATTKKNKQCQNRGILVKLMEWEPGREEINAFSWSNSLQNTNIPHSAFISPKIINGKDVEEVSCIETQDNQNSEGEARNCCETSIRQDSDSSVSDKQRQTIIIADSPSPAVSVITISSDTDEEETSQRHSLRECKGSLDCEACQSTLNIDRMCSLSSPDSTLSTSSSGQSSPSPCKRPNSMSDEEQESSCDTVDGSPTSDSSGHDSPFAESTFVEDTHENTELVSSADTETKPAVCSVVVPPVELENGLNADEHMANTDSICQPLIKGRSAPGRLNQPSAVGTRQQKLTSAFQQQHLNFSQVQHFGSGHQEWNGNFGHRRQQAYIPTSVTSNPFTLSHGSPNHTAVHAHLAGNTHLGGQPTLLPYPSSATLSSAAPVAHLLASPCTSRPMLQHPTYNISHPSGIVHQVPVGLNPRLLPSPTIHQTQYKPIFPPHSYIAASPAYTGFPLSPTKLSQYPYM", "test": "Competitive binding affinity to partial length wild type human HIPK3 expressed in mammalian expression system at 10 uM by kinomescan method relative to control", "in_short": "as §1"}, "[13]": {"test": "Antiproliferative activity against human KMS11 cells after 72 hrs by CellTiter-Glo assay", "type": "functional, cell-based", "conditions": "KMS-11, 72 h"}, "[14]": {"test": "Clearance in Sprague-Dawley rat at 2 mg/kg, iv relative to liver blood flow", "type": "ADME, organism-based", "conditions": "in vivo", "in_short": "as §2"}, "[15]": {"test": "Volume of distribution at steady state in Sprague-Dawley rat at 2 mg/kg, iv", "type": "ADME, organism-based", "conditions": "in vivo, read-out: Vdss", "in_short": "as §2"}, "[16]": {"target": "Mitogen-activated protein kinase 13 (Homo sapiens) (UniProt O15264)", "sequence (O15264 whole entry)": "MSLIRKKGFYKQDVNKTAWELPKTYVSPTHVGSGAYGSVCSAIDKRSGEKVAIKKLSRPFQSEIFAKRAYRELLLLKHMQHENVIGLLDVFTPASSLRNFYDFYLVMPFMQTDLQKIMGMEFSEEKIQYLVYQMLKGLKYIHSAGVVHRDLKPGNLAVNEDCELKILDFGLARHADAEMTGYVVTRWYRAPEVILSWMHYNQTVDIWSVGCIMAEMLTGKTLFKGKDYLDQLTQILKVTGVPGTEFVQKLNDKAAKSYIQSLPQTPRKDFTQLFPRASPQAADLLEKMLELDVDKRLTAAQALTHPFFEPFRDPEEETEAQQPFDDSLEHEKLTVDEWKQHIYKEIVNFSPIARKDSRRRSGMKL", "test": "Competitive binding affinity to full length wild type human p38delta expressed in bacterial expression system at 10 uM by kinomescan method relative to control", "in_short": "as §1"}},
  "note": "Activity calls are given as the source filed them. The rule behind the calls is not given here.",
  "data": [
    {"compound": "C[C@@H]1C[C@H](N)CN(c2ccncc2Nc2ncc3ccc(-c4c(F)cccc4F)nn23)C1", "values": [
      {"measurement": "microsomal CLint at 1 µM", "setting": "[1]", "value": 69, "unit": "µL/min/mg"},
      {"measurement": "Activity", "setting": "[2]", "value": 7, "unit": "%"},
      {"measurement": "Activity", "setting": "KMS-12-BM", "value": "Active"},
      {"measurement": "AUC", "setting": "[3]", "value": 3.5, "unit": "µM·h"},
      {"measurement": "MRT", "setting": "[4]", "value": 4.3, "unit": "h"},
      {"measurement": "Activity", "setting": "[5]", "value": 7, "unit": "%"},
      {"measurement": "F", "setting": "[6]", "value": 17, "unit": "%"},
      {"measurement": "IC50", "setting": "[7]", "value": 4380, "unit": "nM"},
      {"measurement": "solubility", "setting": "[8]", "value": 200, "unit": "µg/mL"},
      {"measurement": "IC50", "setting": "[9]", "value": 332, "unit": "nM"},
      {"measurement": "Activity", "setting": "[10]", "value": "Active"},
      {"measurement": "IC50", "setting": "[11]", "value": 361, "unit": "nM"},
      {"measurement": "Papp", "setting": "MDR1", "value": 4.5, "unit": "×10⁻⁶ cm/s"},
      {"measurement": "Activity", "setting": "[12]", "value": 1.2, "unit": "%"},
      {"measurement": "IC50", "setting": "[13]", "value": 100, "unit": "nM"},
      {"measurement": "CL", "setting": "[14]", "value": 40, "unit": "%"},
      {"measurement": "Vd", "setting": "[15]", "value": 7.3, "unit": "L/kg"},
      {"measurement": "Activity", "setting": "[16]", "value": 8.4, "unit": "%"}
    ]}
  ]
}
